From ChEMBL document CHEMBL1123769, “Renin inhibitors. Design of angiotensinogen transition-state analogues containing novel. (2R,3R,4R,5S)-5-amino-3,4-dihydroxy-2-isopropyl-7-methyloctanoic acid” (J Med Chem, 1987)
Where a SMILES comes first, the peptide text is derived from it. [ ]: non-standard residue; d: D form. The star is where a group is joined. 1Nal = N[C@@H](Cc1cccc2ccccc12)C(=O)O; Leu(ol) = CC(C)C[C@H](N)CO; Cbz = O=C(OCc1ccccc1)*

biological target: T1, Renin (Homo sapiens) (UniProt P00797); test: Tested for the inhibition of human plasma renin at 10e-4 M concentration
T1 sequence (whole entry): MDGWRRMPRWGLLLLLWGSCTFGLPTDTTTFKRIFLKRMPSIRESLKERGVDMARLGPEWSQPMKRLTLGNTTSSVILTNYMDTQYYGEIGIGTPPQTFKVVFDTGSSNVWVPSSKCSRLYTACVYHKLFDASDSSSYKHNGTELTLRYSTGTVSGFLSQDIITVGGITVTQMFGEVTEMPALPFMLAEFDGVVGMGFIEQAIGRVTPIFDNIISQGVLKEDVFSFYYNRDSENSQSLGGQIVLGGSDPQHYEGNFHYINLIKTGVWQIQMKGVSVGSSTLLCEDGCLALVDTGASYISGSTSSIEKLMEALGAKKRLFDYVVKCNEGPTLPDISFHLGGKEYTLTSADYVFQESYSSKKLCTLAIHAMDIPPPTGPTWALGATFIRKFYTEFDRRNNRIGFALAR

Row | SMILES | inhibition [%]
1 | CC(C)C[C@@H](CO)NC(=O)[C@H](Cc1c[nH]cn1)NC(=O)[C@H](Cc1ccccc1)NC(=O)OCc1ccccc1 (HELM PEPTIDE1{[O=C(OCc1ccccc1)[*:2]].F.H.[CC(C)C[C@@H](CO)N[*:1]]}$$$$V2.0) | 22

biological target: T2, Renin (Homo sapiens, UniProt P00797); test: Tested for the inhibition of human plasma renin
T2 sequence (P00797 whole entry): T1 sequence (whole entry)
In short: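 Lyophilized human plasma with 0.1% EDTA, incubated with phenylmethanesulfonyl fluoride, maleate buffer (pH 6.0) and inhibitor in 1% Tween 80/water vehicle, 90 min at 37 °C. Angiotensin I generated was measured by radioimmunoassay kit. Percent inhibition came from inhibitor versus control plasma renin activity. IC50 was estimated graphically from 3–4 inhibitor concentrations plotted on a semilog scale.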

Row | SMILES | IC50 [nM]
2 | CC[C@H](C)[C@H](NC(=O)[C@@H](CC(=O)[C@H](CC(C)C)NC(=O)[C@H](Cc1c[nH]cn1)NC(=O)[C@H](Cc1ccccc1)NC(=O)OC(C)(C)C)C(C)C)C(=O)NCc1ccccn1 | 3100
3 | CC(C)C[C@@H](C=O)NC(=O)[C@H](Cc1c[nH]cn1)NC(=O)[C@H](Cc1ccccc1)NC(=O)OCc1ccccc1 (Cbz-Phe-His-Leu-aldehyde) | 750
4 | CC(C)C[C@@H](C=O)NC(=O)[C@H](Cc1c[nH]cn1)NC(=O)[C@H](Cc1cccc2ccccc12)NC(=O)OCc1ccccc1 (Cbz-[1Nal]-His-Leu-aldehyde) | 80
5 | CC[C@H](C)CNC(=O)[C@H](C(C)C)[C@@H](O)[C@H](O)[C@H](CC(C)C)NC(=O)[C@H](Cc1c[nH]cn1)NC(=O)[C@H](Cc1ccccc1)NC(=O)OC(C)(C)C | 3400
6 | O=C(N[C@@H](Cc1cccc2ccccc12)C(=O)N[C@@H](Cc1c[nH]cn1)C(=O)N[C@@H](Cc1ccccc1)[C@@H](O)CO)OCc1ccccc1 | 1000
7 | CC(C)(C)OC(=O)N[C@@H](Cc1ccccc1)C(=O)N[C@@H](Cc1c[nH]cn1)C(=O)N[C@@H](Cc1ccccc1)[C@@H](O)CO | 2600
8 | CC[C@H](C)[C@H](NC(=O)[C@H](C(C)C)[C@@H](O)[C@H](O)[C@H](CC(C)C)NC(=O)[C@H](Cc1c[nH]cn1)NC(=O)[C@H](Cc1ccccc1)NC(=O)OC(C)(C)C)C(=O)NCc1ccccn1 | 350
9 | CC(C)C[C@@H](CO)NC(=O)[C@H](Cc1c[nH]cn1)NC(=O)[C@H](Cc1cccc2ccccc12)NC(=O)OCc1ccccc1 (Cbz-[1Nal]-His-[Leu(ol)]) | 3600
10 | CC[C@H](C)[C@H](NC(=O)[C@@H](C[C@H](O)[C@H](CC(C)C)NC(=O)[C@H](Cc1c[nH]cn1)NC(=O)[C@H](Cc1ccccc1)NC(=O)OC(C)(C)C)C(C)C)C(=O)NCc1ccccn1 | 220
